Measurements as given in ChEMBL document CHEMBL1123566, “Synthesis and cardiac electrophysiological activity of 2- and 3-[(substituted phenyl)alkyl]quinuclidines. Structure-activity relationships” (1987).
Several values for one entry are separate records, joined by “and”; a condition that tells them apart may be missing. Equal entries are not always repeated.

Experiments:
[1] = organism: Canis familiaris; experiment: In vitro electrophysiological evaluation in canine cardiac ventricular muscle reported as % change for the functional refractory period (FRP) concentration range of 0.1-100 uM; design: species or system Canis lupus familiaris, Muscle tissue
Summary of the method: (§1)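 Canine right ventricle and papillary muscle strips in oxygenated Tyrode's solution, fitted with stimulating and recording electrodes. The extra-stimulus conduction-interval method was adapted for in vitro use. FRP and CT were read from a conduction-interval curve before and after various compound concentrations, and expressed as percent change from control. Compounds were taken from 10 mM deionized-water stock into Tyrode's. Each strip was used once as its own control.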

[2] = organism: Canis familiaris; experiment: In vitro electrophysiological activity in canine cardiac Purkinje fibres given as maximum % change for action potential duration at 100 uM concentration; type: functional, Canis lupus familiaris, Purkinje fiber
Summary of the method: (§2)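 Canine cardiac Purkinje fibres, intracellular recording at 1 s basic cycle length, over cumulative concentration ranges. Compound 10 mM stock in deionized water diluted into Tyrode's. Each fibre used once as its own control. Value is the maximum % change from control in APD at 95% repolarization, with the concentration where it occurred; both values given if a biphasic response (>20% reversal) occurred.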

[3] = organism: Canis familiaris; experiment: In vitro electrophysiological activity in canine cardiac Purkinje fibres given as maximum % change for action potential duration at 10 uM concentration; type: functional, Canis lupus familiaris, Purkinje fiber; summary of the method: as §2
[4] = organism: Canis familiaris; experiment: In vitro electrophysiological evaluation in canine cardiac Purkinje fibres reported as percent change Vmax concentration range of 0.1-100 uM; Minimal (<IO%increase or a decrease in CT); type: functional; conditions: Canis lupus familiaris; Purkinje fiber
Summary of the method: (§3)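 Canine cardiac Purkinje fibres, intracellular microelectrode recording, paced at a basic cycle length of 1 s. APD95 and Vmax read simultaneously. Compound: 10 mM stock in deionized water, diluted into Tyrode's solution, tested over the stated concentration range. Each fibre used once as its own control. Result is % change from control, given at 10 µM or as the maximum with its concentration. M = <10% decrease or an increase in Vmax.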

[5] = organism: Canis familiaris; experiment: In vitro electrophysiological activity in canine cardiac Purkinje fibres given as maximum % change for action potential duration at 0.1-100 uM concentration; type: functional, Canis lupus familiaris, Purkinje fiber; summary of the method: as §2
[6] = organism: Canis familiaris; experiment: In vitro electrophysiological evaluation in canine cardiac ventricular muscle reported as % change for conduction time(CT) at 0.1-100 uM concentration range; Minimal (<IO%increase or a decrease in CT); type: functional, Canis lupus familiaris, Muscle tissue
[7] = organism: Canis familiaris; experiment: In vitro electrophysiological evaluation in canine cardiac ventricular muscle reported as maximum % change for conduction time(CT) at 0.1-30 uM concentration range; type: functional, Canis lupus familiaris, Muscle tissue; summary of the method: as §1
[8] = organism: Canis familiaris; experiment: (§4) In vitro electrophysiological evaluation in canine cardiac Purkinje fibres reported as % change for action potential duration at 0.1-100 uM concentration range; type: functional, Canis lupus familiaris, Purkinje fiber; summary of the method: as §3
[9] = organism: Canis familiaris; experiment: as §4; type: functional, Canis lupus familiaris, Purkinje fiber; summary of the method: as §3; remark: listed apart in the source
[10] = organism: Canis familiaris; experiment: In vitro electrophysiological evaluation in canine cardiac ventricular muscle reported as maximum % change for conduction time(CT) at 0.1-100 uM concentration range; type: functional, Canis lupus familiaris, Muscle tissue; summary of the method: as §1
[11] = organism: Canis familiaris; experiment: In vitro electrophysiological evaluation in canine cardiac ventricular muscle reported as maximum % change for functional refractory period (FRP) at 0.1-30 uM concentration range; design: species or system Canis lupus familiaris, Muscle tissue; summary of the method: as §1
[12] = organism: Canis familiaris; experiment: In vitro electrophysiological evaluation in canine cardiac ventricular muscle reported as % change for conduction time(CT) at 0.1-30 uM concentration range; Minimal (<IO%increase or a decrease in CT); type: functional, Canis lupus familiaris, Muscle tissue
[13] = organism: Canis familiaris; experiment: In vitro electrophysiological evaluation in canine cardiac ventricular muscle reported as % change for the functional refractory period (FRP) concentration range of 0.1-30 uM; design: species or system Canis lupus familiaris, Muscle tissue; summary of the method: as §1
[14] = organism: Canis familiaris; experiment: In vitro electrophysiological evaluation in canine cardiac Purkinje fibres reported as percent change Vmax concentration range of 0.1-100 uM; type: functional; conditions: Canis lupus familiaris; Purkinje fiber; summary of the method: as §3
[15] = organism: Canis familiaris; experiment: In vitro electrophysiological evaluation in canine cardiac ventricular muscle reported as maximum % change for conduction time(CT) at 0.1-30 uM concentration range; Minimal (<IO%increase or a decrease in CT); type: functional, Canis lupus familiaris, Muscle tissue; summary of the method: as §1
[16] = organism: Canis familiaris; experiment: In vitro electrophysiological evaluation in canine cardiac ventricular muscle reported as maximum % change for functional refractory period (FRP) at 0.1-100 uM concentration range; design: species or system Canis lupus familiaris, Muscle tissue

SMILES: CCCCCCC[N+]12CCC(CC1)C(=O)C2CCCc1ccc(Cl)cc1.O=P([O-])(O)O (stereo unspecified)
- FRP [1]: 5%
- APD95 [2]: 13% and 12% and 9%
- APD95 [3]: 38% and 69% and 35%
- Vmax [4]: < 10%
- APD95 [5]: 9%
- CT [6]: <10%
- CT [7]: 17%
- APD95 [8]: 38% and 69% and 35%
- APD95 [9]: 9%
- CT [10]: 31%
- FRP [11]: 29% and 27%
- CT [12]: <10%
- FRP [13]: 26% and 22%
- Vmax [14]: -18% and -15%
- CT [15]: <10%
- FRP [16]: 10%
